UBC9 SUMO inh: blocks human SUMOylation mediated by UBC9. P63279. HTRF SUMOylation assay, SAE1/SAE2 + UBC9, in vitro. inhibition, % at 35 µM. 290,000 compounds, 0.36% hits; in the data active = inhibition above about 50%, passing the limit was not always enough
Target sequence (P63279 whole entry, looked up): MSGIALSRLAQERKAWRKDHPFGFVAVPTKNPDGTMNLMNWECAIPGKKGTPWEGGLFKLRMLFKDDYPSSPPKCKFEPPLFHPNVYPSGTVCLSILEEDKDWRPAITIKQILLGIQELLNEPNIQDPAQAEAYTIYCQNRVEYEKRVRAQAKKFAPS
UBC13 inh: inhibitors of human UBC13 polyubiquitin chain formation. P61088. TR-FRET. inhibition, % at 20 µM. 330,000 compounds, 0.47% hits. AID 485273; in the data active = inhibition above about 45%, passing the limit was not always enough
Target sequence (P61088 whole entry, looked up): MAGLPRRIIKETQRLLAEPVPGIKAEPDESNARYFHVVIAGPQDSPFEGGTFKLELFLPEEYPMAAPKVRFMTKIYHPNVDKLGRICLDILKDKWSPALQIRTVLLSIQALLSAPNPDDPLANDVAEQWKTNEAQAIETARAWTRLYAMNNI
Rin1-Abl PPI inh: blocks binding of human Rin1 to Abl. TR-FRET Rin1/Abl binding, biochemical. inhibition, % at 7.35 µM. 360,000 compounds, 0.4% hits; in the data active = inhibition above about 5%, passing the limit was not always enough
PAD4 inh: PAD4 (human) enzyme inhibition. 330,000 compounds, 0.41% hits. AID 485272. Q9UM07. recombinant PAD4, RCA probe fluorescence polarization. inhibition, % at 6.36 µM;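 active = percent inhibition above a cutoff equal to the mean of all tested compounds plus 3 SD, cut at about 15% in these data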;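 also: 0% = PAD4 with RCA probe and DMSO and 100% = probe without PAD4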
GSTO1 counter: blocks human GSTO1 in RBBP9 counter-screen; P78417; 300,000 compounds, 1.1% hits; AID 1974; inhibition, % at 5.96 µM; recombinant GSTO1, activity-based probe fluorescence polarization;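 active = inhibition above the campaign mean inhibition plus 3 SD, cut at about 35% in these data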;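 also: 0% = GSTO1-1 with DMSO and 100% = wells lacking GSTO1-1 enzyme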
Target sequence (P78417 whole entry, looked up): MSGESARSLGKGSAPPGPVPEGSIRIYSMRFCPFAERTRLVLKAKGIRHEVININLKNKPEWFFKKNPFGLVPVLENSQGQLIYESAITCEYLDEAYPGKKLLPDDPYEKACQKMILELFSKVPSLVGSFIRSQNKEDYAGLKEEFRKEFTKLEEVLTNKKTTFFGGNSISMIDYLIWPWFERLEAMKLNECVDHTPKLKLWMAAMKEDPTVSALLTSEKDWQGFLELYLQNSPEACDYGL
Apaf-1 inh: inhibitors of human Apaf-1 apoptosome; reconstituted apoptosome caspase-3 activity, DEVD-Rh110 fluorescence; 330,000 compounds, 0.71% hits; inhibition, % at 20 µM; O14727; active = inhibition of at least 40% at 20 µM;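 also: plate controls were DMSO wells for no effect and DEVD-CHO caspase inhibitor wells for full effect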
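System: Apoptosome proteins | Medium: Hepes pH 7.5 with detergent and BSA | Also added: Cytochrome c trigger plus (Z-DEVD)2-Rh110 caspase-3 substrate | Incubation: 30 min compound preincubation, 50 min activation, room temperature | Detection: Rhodamine 110 fluorescence at Ex 480/Em 540 nm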
* marks the source's active call; other numbers are inactive results; · = no result given. Sampled rows, rich in hits. Any-hit rate of the full collection: about 2.2%.

SMILES	UBC9 SUMO inh	UBC13 inh	Rin1-Abl PPI inh	PAD4 inh	GSTO1 counter	Apaf-1 inh
COc1ccc(N(C(=O)CNC(=O)c2cccs2)C(C(=O)NCC2CCCO2)c2ccccc2)c(OC)c1 (centres undefined)	6	5	1	3	-2	10
C#CCOCCOCCOCCNc1nc(N2CCN(C(=O)[C@H](CCCCN)n3cc([C@@H](N)CO)nn3)CC2)nc(N2CCN(C(=O)[C@H](Cc3cc4ccccc4[nH]3)n3cc([C@@H](N)Cc4ccc(O)cc4)nn3)CC2)n1	-1	106*	·	1	15	55*
CC(C)c1cc(NC(=O)CCl)on1	2	3	1	0	104*	-19
c1cc(Nc2ncnc3sc4c(c23)CCC4)ccn1	54*	2	-5	2	-19	-7
CS(=O)(=O)c1ccc(C(=O)Nc2ccc(-c3nc4ccccc4[nH]3)cc2)cc1	24	-8	4	-14	-2	-5
O=c1cc(-c2c(F)c(F)c(F)c(F)c2F)oc2c(F)c(F)c(F)c(F)c12	19	-2	·	46*	-1	17
O=C1c2ccccc2C(=O)N1c1cccc2cccnc12	74*	-4	0	-5	-1	-4
CN1CCC(=C2c3ccccc3C(O)c3ccccc32)CC1 (centres undefined)	22	-2	1	-2	-4	6
COc1cccc(NC(=O)C2CCN(S(=O)(=O)c3ccc4c(c3)CC(C)N4C(C)=O)CC2)c1 (centres undefined)	3	4	1	0	4	2
CCCNC(=O)C1(C)CCCN(C(=O)c2cccc(OC(F)(F)F)c2)C1 (centres undefined)	·	·	1	·	·	·
O=C1c2ccccc2C(=O)N1/N=C/c1ccc(O)c(O)c1O	72*	·	65*	·	·	·
COc1ccc2c(c1)OC(O)(C(F)(F)F)CC2=O (centres undefined)	7	2	3	-3	36*	-12
Oc1c(Br)cc(Br)cc1/C=N/NC(=S)N[C@H]1CC2C=CC1C2 (some centres undefined)	58*	-8	3	-3	-11	27
O=C(CCl)N(c1ccccc1)C1CCCCC1	-10	1	-1	2	67*	6
CC1(C)Cc2c(sc3nc(SCC(=O)O)[nH]c(=O)c23)CO1	27	2	4	3	36*	-5
CCc1c(C)c2cc(Cl)c(O)c(CN(C)C)c2oc1=O	51*	29	-5	-1	-3	-4
c1ccc(C[C@H]2CNCCN2CC2CCCCC2)cc1	·	18	2	2	-2	-1
Cc1ccc(N=Cc2ccc(N(C)C)cc2)cc1	-23	-4	1	-1	6	-6
CC(=O)N(C)c1ccc(N=Cc2cc3c(cc2[N+](=O)[O-])OCO3)cc1	·	-18	-1	-12	12	65*
CCN(CC(=O)Nc1ccc(NC(C)=O)cc1)C(=O)c1cc([N+](=O)[O-])ccc1Sc1ccc(Cl)cc1	·	·	-4	·	·	·
COCCNC(=O)C1(C)CCN(C(=O)c2sccc2C)C1 (centres undefined)	·	·	-2	·	·	·
Cc1ccc(NC(=O)Nc2ccno2)cc1	72*	4	1	-9	0	6
Cc1cc(C(=O)NNC(=O)Nc2ccccc2)no1	24	2	4	2	-8	4
COC(=O)CNC(=O)C1Nc2ccccc2C2C=CCC12 (centres undefined)	·	-42	1	-14	43*	12
CC(C)CCN1C(=O)c2cccc3c(N)ccc(c23)C1=O	·	-178	-18	24*	0	11
SMILES	UBC9 SUMO inh	UBC13 inh	Rin1-Abl PPI inh	PAD4 inh	GSTO1 counter	Apaf-1 inh
COc1ccccc1C1c2ccc3ccccc3c2Oc2ncn(CCCO)c(=N)c21 (centres undefined)	-17	31	0	-7	-12	8
Cc1nn(-c2ccccc2)c(C)c1C(=O)OCC(=O)Nc1ccccc1Cl	·	·	-4	·	·	·
Cn1c2c(c(=O)n(C)c1=O)C(c1ccc(F)cc1)C(C#N)=C(N)O2 (centres undefined)	8	8	2	-4	6	3
CC(=O)N(\C=C/C=C/C=C1\Sc2ccccc2C1=O)c1ccccc1	69*	-219	1	-18	-7	28
COc1ccc(/C=C(/NC(=O)c2ccco2)C(=O)N2CCc3ccccc32)cc1OC	4	-10	-2	1	5	-1
CCN(CC)c1ccc(/C=N/N(c2ccccc2)c2ccccc2)c(O)c1	20	-10	3	-11	6	10
Cc1nn(-c2ccccc2)c(Cl)c1/C=N/Nc1ccc(S(=O)(=O)Nc2ccccc2C(=O)O)cc1[N+](=O)[O-]	62*	-71	-3	-3	4	16
COc1ccccc1C(=O)N1CCN(C(=O)[C@H]2O[C@@H](n3cnc4c(N)ncnc43)[C@H](O)[C@@H]2O)CC1	·	·	5	·	·	·
CN1CCN(Cc2nc3c([nH]2)c(=O)[nH]c(=O)n3C)CC1	16	3	-3	0	36*	5
CNc1nc(NCc2ccccc2)c2ccccc2n1	5	27	2	-1	3	-8
Oc1ccc(O)cc1	·	·	·	-2	56*	·
CN(Cc1ccn[nH]1)C(=O)C1CCC(=O)N(Cc2cccc(C(F)(F)F)c2)C1 (centres undefined)	20	-1	-1	-2	-1	-6
O=C(CCCN1C(=O)/C(=C/c2ccco2)SC1=S)Nc1cccc(C(=O)O)c1	64*	-12	-2	-6	20	6
Cc1ccc(S(=O)(=O)Nc2ccc(N3CCCCC3)cc2)cc1	6	9	-1	-6	16	10
CCCCCCCCCCn1c2c(c(=N)c3c1CCC3)CCC2	14	62*	0	1	0	74*
CC1=NN(c2ccccc2)C(=O)C1=C(C)C	10	-7	4	7	35*	38
CC(C(=O)Nc1ccc(C(=O)O)c(O)c1)N1C(=O)/C(=C\c2ccco2)SC1=S (centres undefined)	57*	-14	6	11	28	7
Cc1ccc(NS(=O)(=O)c2ccc3c(c2)oc(=O)n3C)cc1C	2	0	-1	-1	37*	9
OCCNc1c2ccccc2nc2c(F)c(F)c(F)c(F)c12	9	·	-1	4	-54	·
CNC[C@H](CC1CCCCC1)NC[C@H](Cc1ccccc1)NCCC12CC3CC(CC(C3)C1)C2	24	25	4	-5	-5	74*
CCCN(CCC)Cc1c(C(=O)N/N=C/CCc2ccccc2)nnn1-c1nonc1N	-8	-3	0	-1	4	22
CCOC(=O)c1ccc(-n2c(CCC(=O)O)ccc2-c2ccc(F)cc2)cc1	10	-5	3	0	-1	9
Cc1nnc(NC(=O)CSc2ccc([N+](=O)[O-])cn2)s1	5	-9	0	-2	37*	-1
